Data reported in ChEMBL document CHEMBL2062426 (J Med Chem, 2012).

How the values were obtained:
Neutrophil collagenase = Neutrophil collagenase (Homo sapiens, UniProt P22894); assay: Inhibition of MMP8 using (7-methoxycoumarin-4-yl)acetyl-Pro-Leu-Gly-Leu-(3-(2,4-dinitrophenyl)-L-2,3-diaminopropionyl)Ala-Arg-NH2 as substrate incubated for 30 mins prior to substrate addition measured for 10 mins by fluorometry
Method in brief: (§1)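 Activated MMP-8 or MMP-9 (2 nM) was preincubated with inhibitor (10 pM–1 mM) in 50 mM Tris-HCl pH 7.5 with 0.2 M NaCl, 5 mM CaCl2, 20 μM ZnSO4 and 0.05% Brij 35 at 37 °C for 30 min. Fluorogenic substrate (10 μL of 50 μM into 90 μL) was then added. Rates from the first 10 min were plotted against inhibitor concentration, and values are the mean of three experiments.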

Collagenase 3 = Collagenase 3 (Homo sapiens, UniProt P45452); assay: Inhibition of MMP13 using (7-methoxycoumarin-4-yl)acetyl-Pro-Leu-Gly-Leu-(3-(2,4-dinitrophenyl)-L-2,3-diaminopropionyl)Ala-Arg-NH2 as substrate incubated for 30 mins prior to substrate addition measured for 10 mins by fluorometry
[1] = molecular target: 72 kDa type IV collagenase (Homo sapiens, UniProt P08253); assay: Inhibition of MMP2 using (7-methoxycoumarin-4-yl)acetyl-Pro-Leu-Gly-Leu-(3-(2,4-dinitrophenyl)-L-2,3-diaminopropionyl)Ala-Arg-NH2 as substrate incubated for 30 mins prior to substrate addition measured for 10 mins by fluorometry
Chain of 72 kDa type IV collagenase (P08253 whole entry): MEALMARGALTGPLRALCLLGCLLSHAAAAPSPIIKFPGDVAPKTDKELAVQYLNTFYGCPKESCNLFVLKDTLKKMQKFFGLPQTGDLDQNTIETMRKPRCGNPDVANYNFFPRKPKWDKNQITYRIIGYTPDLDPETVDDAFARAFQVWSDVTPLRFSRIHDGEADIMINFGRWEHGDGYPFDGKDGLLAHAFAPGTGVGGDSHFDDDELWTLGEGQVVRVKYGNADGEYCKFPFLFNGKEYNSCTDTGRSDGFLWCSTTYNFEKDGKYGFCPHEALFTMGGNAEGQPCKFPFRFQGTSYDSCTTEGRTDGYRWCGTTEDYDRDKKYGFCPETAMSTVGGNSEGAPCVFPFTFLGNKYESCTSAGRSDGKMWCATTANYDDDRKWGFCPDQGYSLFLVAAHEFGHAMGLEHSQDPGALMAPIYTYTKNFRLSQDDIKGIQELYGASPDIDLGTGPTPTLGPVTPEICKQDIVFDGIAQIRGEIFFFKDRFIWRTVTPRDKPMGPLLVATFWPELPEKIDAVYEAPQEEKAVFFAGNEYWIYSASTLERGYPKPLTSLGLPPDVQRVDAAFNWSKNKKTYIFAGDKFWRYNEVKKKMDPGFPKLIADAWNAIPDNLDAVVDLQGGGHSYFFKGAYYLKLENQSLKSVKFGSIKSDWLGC

[2] = molecular target: Matrix metalloproteinase-9 (Homo sapiens, UniProt P14780); assay: Inhibition of MMP9 using (7-methoxycoumarin-4-yl)acetyl-Pro-Leu-Gly-Leu-(3-(2,4-dinitrophenyl)-L-2,3-diaminopropionyl)Ala-Arg-NH2 as substrate incubated for 30 mins prior to substrate addition measured for 10 mins by fluorometry; method in brief: as §1
Chain of Matrix metalloproteinase-9 (P14780 whole entry): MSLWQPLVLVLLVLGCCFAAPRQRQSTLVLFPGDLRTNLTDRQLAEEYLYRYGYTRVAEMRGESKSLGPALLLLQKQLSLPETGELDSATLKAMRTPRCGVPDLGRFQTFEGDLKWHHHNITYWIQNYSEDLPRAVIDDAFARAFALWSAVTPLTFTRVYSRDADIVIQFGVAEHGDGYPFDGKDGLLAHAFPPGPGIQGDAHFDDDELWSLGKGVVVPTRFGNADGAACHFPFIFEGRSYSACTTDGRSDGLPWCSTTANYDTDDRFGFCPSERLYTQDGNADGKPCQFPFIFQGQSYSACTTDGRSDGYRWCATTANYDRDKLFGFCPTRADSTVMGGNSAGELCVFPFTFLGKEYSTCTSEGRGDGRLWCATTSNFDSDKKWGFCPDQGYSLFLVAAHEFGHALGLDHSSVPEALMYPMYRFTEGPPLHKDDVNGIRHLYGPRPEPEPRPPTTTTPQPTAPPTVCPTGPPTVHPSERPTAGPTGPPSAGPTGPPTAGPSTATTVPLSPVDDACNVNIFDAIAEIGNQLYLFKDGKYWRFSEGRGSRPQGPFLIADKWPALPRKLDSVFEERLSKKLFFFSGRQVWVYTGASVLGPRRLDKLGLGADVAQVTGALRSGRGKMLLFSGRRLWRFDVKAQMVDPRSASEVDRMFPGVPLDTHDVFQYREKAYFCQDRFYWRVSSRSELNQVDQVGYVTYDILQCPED

Chain of Neutrophil collagenase (P22894 whole entry): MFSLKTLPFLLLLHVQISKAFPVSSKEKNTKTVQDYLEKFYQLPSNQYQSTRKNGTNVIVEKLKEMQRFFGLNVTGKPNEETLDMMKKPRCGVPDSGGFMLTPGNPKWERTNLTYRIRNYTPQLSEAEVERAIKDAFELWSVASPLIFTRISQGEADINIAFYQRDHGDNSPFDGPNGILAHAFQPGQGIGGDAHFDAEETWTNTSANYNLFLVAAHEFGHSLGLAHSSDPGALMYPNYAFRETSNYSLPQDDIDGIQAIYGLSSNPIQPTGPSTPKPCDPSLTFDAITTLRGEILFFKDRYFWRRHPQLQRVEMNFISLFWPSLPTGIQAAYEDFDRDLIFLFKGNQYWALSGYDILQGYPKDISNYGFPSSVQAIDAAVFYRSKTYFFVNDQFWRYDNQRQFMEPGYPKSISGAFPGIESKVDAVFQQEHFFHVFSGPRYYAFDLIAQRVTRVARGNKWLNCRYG

IC50 (Neutrophil collagenase) [nM] | IC50 (Collagenase 3) [nM] | IC50 [1] [nM] | IC50 [2] [nM] | SMILES
0.5 | 0.5 | 0.2 | 0.6 | COc1ccc(S(=O)(=O)N(Cc2cn([C@@H]3O[C@H](CO)[C@@H](O)[C@H](O)[C@H]3F)nn2)[C@@H](C(=O)NO)C(C)C)cc1
> 100000 | > 100000 | > 100000 | > 100000 | COc1ccc(S(=O)(=O)N(Cc2cn(CCOCCOCCOCCn3cc(CN([C@@H](C(=O)NO)C(C)C)S(=O)(=O)c4ccc(OC)cc4)nn3)nn2)[C@@H](C(=O)NO)C(C)C)cc1
